Laboratory results: ChEMBL document CHEMBL4680371, “Design and Structure-Activity Relationship of a Potent Furin Inhibitor Derived from Influenza Hemagglutinin” (ACS Med Chem Lett, 2021)
Where a SMILES comes first, the peptide text is derived from it.

Target: Furin (Homo sapiens, UniProt P09958)
Assay: Inhibition of recombinant soluble human furin using pyroGlu-Arg-Thr-Lys-Arg-methyl-coumaryl-7-amide as substrate measured after 1 hr
How it was run: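 Soluble human recombinant furin was tested in a competitive kinetic assay. Ki is reported as the mean ± SD of at least two independent experiments.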

Sequence of Furin (P09958 whole entry): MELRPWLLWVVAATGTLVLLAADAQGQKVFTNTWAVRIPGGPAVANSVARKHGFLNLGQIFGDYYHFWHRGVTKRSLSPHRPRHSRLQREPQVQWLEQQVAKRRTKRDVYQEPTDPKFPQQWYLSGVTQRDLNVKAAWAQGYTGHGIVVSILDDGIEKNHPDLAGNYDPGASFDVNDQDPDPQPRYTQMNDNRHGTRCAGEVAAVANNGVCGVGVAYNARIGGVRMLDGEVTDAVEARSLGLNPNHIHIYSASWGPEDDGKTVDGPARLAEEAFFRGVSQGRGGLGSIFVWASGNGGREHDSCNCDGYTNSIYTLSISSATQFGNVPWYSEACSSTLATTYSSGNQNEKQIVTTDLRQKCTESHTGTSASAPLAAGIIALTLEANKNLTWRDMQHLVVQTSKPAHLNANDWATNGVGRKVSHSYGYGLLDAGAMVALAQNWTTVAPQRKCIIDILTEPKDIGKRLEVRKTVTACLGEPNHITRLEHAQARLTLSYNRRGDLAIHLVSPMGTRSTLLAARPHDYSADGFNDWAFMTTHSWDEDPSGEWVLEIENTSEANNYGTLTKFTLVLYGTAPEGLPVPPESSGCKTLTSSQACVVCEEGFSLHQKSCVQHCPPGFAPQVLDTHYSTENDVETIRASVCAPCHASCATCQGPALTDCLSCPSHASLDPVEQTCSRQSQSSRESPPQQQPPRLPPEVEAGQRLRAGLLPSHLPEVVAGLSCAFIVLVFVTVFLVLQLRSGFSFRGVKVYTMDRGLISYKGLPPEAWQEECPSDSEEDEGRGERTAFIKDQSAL

SMILES | Ki [nM]
CC[C@H](C)[C@H](NC(=O)[C@H](CCCNC(=N)N)NC(C)=O)C(=O)N[C@@H](CCCNC(=N)N)C(=O)N[C@@H](CCCNC(=N)N)C(=O)N[C@@H](CCCNC(=N)N)C(=O)N[C@@H](CCCCN)C(=O)N[C@@H](CCCCN)C(=O)N[C@@H](CCCNC(=N)N)C(=O)N[C@H](C(N)=O)[C@@H](C)O | 20
CC(=O)N[C@@H](CCCNC(=N)N)C(=O)N1CCC[C@H]1C(=O)N[C@@H](CCCNC(=N)N)C(=O)N[C@@H](CCCNC(=N)N)C(=O)N[C@@H](CCCNC(=N)N)C(=O)N[C@@H](CCCCN)C(=O)N[C@@H](CCCCN)C(=O)N[C@@H](CCCNC(=N)N)C(=O)N[C@H](C(N)=O)[C@@H](C)O | 17
CC(=O)N[C@@H](CCCNC(=N)N)C(=O)N[C@H](C(=O)N[C@@H](CCCNC(=N)N)C(=O)N[C@@H](CCCNC(=N)N)C(=O)N[C@@H](CCCNC(=N)N)C(=O)N[C@@H](CCCCN)C(=O)N[C@@H](CCCCN)C(=O)N[C@@H](CCCNC(=N)N)C(=O)N[C@H](C(N)=O)[C@@H](C)O)[C@@H](C)O | 16
CC[C@H](NC(=O)[C@H](CCCNC(=N)N)NC(=O)[C@H](C)NC(=O)[C@H](CO)NC(C)=O)C(=O)N[C@@H](CCCNC(=N)N)C(=O)N[C@@H](CCCCN)C(=O)N[C@@H](CCCCN)C(=O)N[C@@H](CCCNC(=N)N)C(=O)N[C@H](C(N)=O)[C@@H](C)O | 11
CSCC[C@H](NC(=O)[C@H](CCCNC(=N)N)NC(C)=O)C(=O)N[C@@H](CCCNC(=N)N)C(=O)N[C@@H](CCCNC(=N)N)C(=O)N[C@@H](CCCNC(=N)N)C(=O)N[C@@H](CCCCN)C(=O)N[C@@H](CCCCN)C(=O)N[C@@H](CCCNC(=N)N)C(=O)N[C@H](C(N)=O)[C@@H](C)O | 38
CC(=O)N[C@@H](CCCNC(=N)N)C(=O)N[C@@H](CCCCN)C(=O)N[C@@H](CCCNC(=N)N)C(=O)N[C@@H](CCCNC(=N)N)C(=O)N[C@@H](CCCNC(=N)N)C(=O)N[C@@H](CCCCN)C(=O)N[C@@H](CCCCN)C(=O)N[C@@H](CCCNC(=N)N)C(=O)N[C@H](C(N)=O)[C@@H](C)O | 16
CC[C@H](C)[C@H](NC(=O)[C@H](CCCNC(=N)N)NC(=O)[C@H](C)NC(=O)[C@H](CCC(N)=O)NC(C)=O)C(=O)N[C@@H](CCCNC(=N)N)C(=O)N[C@@H](CCCCN)C(=O)N[C@@H](CCCCN)C(=O)N[C@@H](CCCNC(=N)N)C(=O)N[C@H](C(N)=O)[C@@H](C)O (Ac-QARIRKKRT-NH2) | 9
CC(=O)N[C@@H](CC(N)=O)C(=O)N[C@@H](C)C(=O)N[C@@H](CCCNC(=N)N)C(=O)N[C@@H](CCCNC(=N)N)C(=O)N[C@@H](CCCNC(=N)N)C(=O)N[C@@H](CCCCN)C(=O)N[C@@H](CCCCN)C(=O)N[C@@H](CCCNC(=N)N)C(=O)N[C@H](C(N)=O)[C@@H](C)O | 12
CC(=O)N[C@@H](CCCNC(=N)N)C(=O)N[C@@H](C)C(=O)N[C@@H](Cc1c[nH]c2ccccc12)C(=O)N[C@@H](CCCNC(=N)N)C(=O)N[C@@H](CCCNC(=N)N)C(=O)N[C@@H](CCCCN)C(=O)N[C@@H](CCCCN)C(=O)N[C@@H](CCCNC(=N)N)C(=O)N[C@H](C(N)=O)[C@@H](C)O | 97
CC(=O)N[C@@H](CCCNC(=N)N)C(=O)N[C@@H](Cc1c[nH]cn1)C(=O)N[C@@H](CCCNC(=N)N)C(=O)N[C@@H](CCCNC(=N)N)C(=O)N[C@@H](CCCNC(=N)N)C(=O)N[C@@H](CCCCN)C(=O)N[C@@H](CCCCN)C(=O)N[C@@H](CCCNC(=N)N)C(=O)N[C@H](C(N)=O)[C@@H](C)O | 21
CC[C@H](C)[C@H](NC(=O)[C@H](CCCNC(=N)N)NC(=O)[C@H](C)NC(=O)[C@@H](NC(C)=O)[C@@H](C)O)C(=O)N[C@@H](CCCNC(=N)N)C(=O)N[C@@H](CCCCN)C(=O)N[C@@H](CCCCN)C(=O)N[C@@H](CCCNC(=N)N)C(=O)N[C@H](C(N)=O)[C@@H](C)O (Ac-TARIRKKRT-NH2) | 11
CC(=O)N[C@H](C(=O)N[C@@H](C)C(=O)N[C@@H](CCCNC(=N)N)C(=O)N[C@@H](CCCNC(=N)N)C(=O)N[C@@H](CCCNC(=N)N)C(=O)N[C@@H](CCCCN)C(=O)N[C@@H](CCCCN)C(=O)N[C@@H](CCCNC(=N)N)C(=O)N[C@H](C(N)=O)[C@@H](C)O)[C@@H](C)O | 10
